Data: ChEMBL document CHEMBL1132580, “Syntheses and biological activities of rebeccamycin analogues. Introduction of a halogenoacetyl substituent” (J Med Chem, 1999)
In brackets after ≈: the same amount, converted by molar mass. Activity calls are given as the source filed them. The calls are words filed in the database; no cut-off is given here.

Legend:
Protein kinase C (PKC) [1] = assay: (§1) Inhibition of protein kinase C (PKC); format: protein assay
Outline: (§2)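 PKC-α activity was assayed with protamine sulfate as substrate. IC50 values were determined.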

[2] = Selectivity Index (SI) refers to the ratio of the anti HIV activities CC50/IC50 in HIV-1 Lai infected CEM-SS cells.; format: functional
Outline: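 SI = CC50/IC50. CC50 came from MTT viability (OD 540 nm) of uninfected CEM-SS cells. IC50 came from reverse transcriptase activity of virus released after 5 days from HIV-1 Lai–infected CEM-SS cells. Both values were taken from median effect plots.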

P388 [3] = assay: Cytotoxicity against P388/CPT5 leukemia cells.; format: functional, cell-based; conditions: Mus musculus
Outline: (§3)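 Murine P388 (camptothecin-sensitive) and P388/CPT5 (camptothecin-resistant, mutant top1) leukemia cells were exposed to a range of drug concentrations for 96 h at 37 °C. Viability was read by neutral red staining. IC50 is the concentration inhibiting growth by 50%.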

[4] = Resistance Index (RI) refers to the ratio of the [IC50 (P388/CPT5)] / IC50 P388.; format: functional
Outline: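 Ratio of IC50 in P388/CPT5 cells to IC50 in P388 cells. Both IC50 values came from 96 h drug exposure at 37 °C with neutral red viability readout.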

CEM-SS [5] = assay: Cytotoxicity against HIV-1 Lai infected CEM-SS cells; format: functional; conditions: Homo sapiens, in the assay text read “uninfected CEM-SS cells” for “HIV-1 Lai infected CEM-SS cells”
Outline: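 Uninfected CEM-SS cells were incubated in parallel with a range of compound concentrations. Viability was read by MTT reduction to formazan (OD 540 nm). CC50 is the concentration reducing viability by 50%, derived with the median-effect program.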

Bacillus cereus [6] = assay: Minimum inhibitory concentration against gram-positive Bacillus cereus; format: functional
Outline: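 Broth dilution in Mueller–Hinton broth pH 7.4 against B. cereus ATCC 14579. Compounds were diluted in DMSO across 12 tubes spanning 100 to 0.05 μg/mL. Read after 24 h at 27 °C.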

Nucleic Acid = assay: Variation in melting temperature (delta Tm) of helix-to-coil transition of DNA was reported.; format: nucleic-acid assay
Outline: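 A260 was followed over 20–100 °C at 1 °C/min using 20 μM calf thymus DNA with or without drug (10 μM) in BPE buffer pH 7.1 (6 mM Na2HPO4, 2 mM NaH2PO4, 1 mM EDTA). Tm was taken as the midpoint of the hyperchromic transition from the first-derivative plot.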

P388 [7] = assay: Cytotoxicity against P388 leukemia cells; format: functional, cell-based; conditions: Mus musculus; outline: as §3
CEM-SS [8] = assay: Cytotoxicity against uninfected CEM-SS cells; conditions: Homo sapiens
CEM-SS [9] = assay: Anti-HIV-1 activity in CEM-SS cells was measured by the quantification of the reverse transcriptase activity, associated with the virus particles released from HIV-1 infected cells in the culture medium.; format: functional, cell-based; conditions: Homo sapiens
Outline: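 CEM-SS cells in RPMI 1640 with 10% FBS at 37 °C, 5% CO2 were infected with HIV-1 Lai (100 TCID50). After 30 min adsorption the cells were washed and resuspended at 10⁵ cells/mL with a range of compound concentrations. Virus production was measured as reverse transcriptase activity after 5 days. IC50 was taken from a median effect plot of dose–effect data.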

Protein kinase C (PKC) [10] = assay: as §1; format: functional; outline: as §2
[11] = tested on: DNA topoisomerase 1 (Bos taurus); assay: Minimum inhibitory concentration against DNA topoisomerase I
Streptomyces chartreusis [12] = assay: Antimicrobial activity against gram-positive […] chartreusis NRRL 11407 was determined by antibiogram test.++ means growth inhibition zone was 8-9 mm.; format: functional, organism-based
Bacillus cereus [13] = assay: Antimicrobial activity against gram-positive Bacillus cereusATCC 14579 was determined by antibiogram test.++ means growth inhibition zone was 8-9 mm.; format: functional, organism-based; conditions: ATCC 14579
Outline: (§4)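 Paper-disk diffusion (6 mm disks, 300 μg drug per disk from DMSO solution) on Mueller-Hinton agar against B. cereus ATCC 14579. Inhibition zones were scored after 24 h at 27 °C.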

Bacillus cereus [14] = assay: Antimicrobial activity against gram-positive Bacillus cereusATCC 14579 was determined by antibiogram test.+ means growth inhibition zone was 7-8 mm.; format: functional, organism-based; conditions: ATCC 14579; outline: as §4
Streptomyces chartreusis [15] = assay: Antimicrobial activity against gram-positive […] chartreusis NRRL 11407 was determined by antibiogram test.+++ means growth inhibition zone was 10-12 mm.; format: functional, organism-based
Bacillus cereus [16] = assay: Antimicrobial activity against gram-positive Bacillus cereusATCC 14579 was determined by antibiogram test.+/- means growth inhibition zone was 6-7 mm.; format: functional, organism-based; conditions: ATCC 14579; outline: as §4

Structure (SMILES) | IC50 (Protein kinase C (PKC) [1]) [µM] | Selectivity index [2] | IC50 (P388 [3]) [µM] | Resistance index [4] | CC50 (CEM-SS [5]) [µM] | MIC (Bacillus cereus [6]) [µM] | DeltaTm (Nucleic Acid) | IC50 (P388 [7]) [µM] | CC50 (CEM-SS [8]) [µM] | IC50 (CEM-SS [9]) [µM] | IC50 (Protein kinase C (PKC) [10]) [µM] | MIC [11] [µM] | Antimicrobial activity (Streptomyces chartreusis [12]) | Antimicrobial activity (Bacillus cereus [13]) | Antimicrobial activity (Bacillus cereus [14]) | Antimicrobial activity (Streptomyces chartreusis [15]) | Antimicrobial activity (Bacillus cereus [16])
CO[C@H]1[C@H](O)[C@@H](O)[C@H](n2c3ccccc3c3c4c(c5c6ccccc6[nH]c5c32)C(=O)NC4=O)O[C@@H]1CO | > 142 | 5.6 | > 20 | > 28 | 0.9 | > 100 | 4.1 |  |  |  |  |  |  |  |  |  | 
COC1C(CO)OC(n2c3c(Cl)cccc3c3c4c(c5c6cccc(Cl)c6[nH]c5c32)C(=O)NC4=O)C(OC(C)=O)C1O (stereo not given) |  |  | 3.3 | 6.7 |  | > 81 | 0.5 | 0.48 | 1.2 | 1.4 | > 163 | > 16 |  |  |  |  | 
COC1C(CO)OC(n2c3ccccc3c3c4c(c5c6ccccc6[nH]c5c32)C(=O)NC4=O)C(OC(=O)CBr)C1O (stereo not given) | > 162 | 3.8 | 5 | 10.4 | 0.46 | 5.02 (≈ 3.12 µg/mL) | 3.7 | 0.48 |  | 0.12 |  | 1.59 (≈ 0.99 µg/mL) | Partially active | Active |  |  | 
COC1C(CO)OC(n2c3c(Cl)cccc3c3c4c(c5c6cccc(Cl)c6[nH]c5c32)C(=O)NC4=O)C(OC(=O)CBr)C1O (stereo not given) | 24 | 2.3 | 0.94 | 2.5 | 2.3 | 1.81 (≈ 1.25 µg/mL) | 0.5 | 0.26 |  | 0.98 |  | > 14 |  | Active |  |  | 
COC1C(CO)OC(n2c3c(Cl)cccc3c3c4c(c5c6cccc(Cl)c6[nH]c5c32)C(=O)N(CC(=O)CCl)C4=O)C(O)C1O (stereo not given) | > 151 | 2.7 | 3.5 | 15 |  | 4.72 (≈ 3.12 µg/mL) | 1.2 | 0.24 | 1.2 | 0.45 |  | 1.14 (≈ 0.753 µg/mL) |  |  | Partially active | Active | 
CO[C@H]1[C@H](O)[C@@H](O)[C@H](n2c3c(Cl)cccc3c3c4c(c5c6cccc(Cl)c6[nH]c5c32)C(=O)NC4=O)O[C@@H]1CO [REBECCAMYCIN] | > 175 | 2 | 10.5 | 8.6 |  | 10.9 (≈ 6.22 µg/mL) | 0 |  |  |  |  |  | Partially active | Active |  |  | 
COC1C(CO)OC(n2c3ccccc3c3c4c(c5c6ccccc6[nH]c5c32)C(=O)N(CCCCOC(=O)CBr)C4=O)C(O)C1O (stereo not given) | > 144 | 1.1 | > 14.4 | > 7.4 | 0.57 | > 72 | 0 | 1.94 |  | 0.5 |  | 1.44 (≈ 1 µg/mL) |  |  |  |  | inactive
COC1C(CO)OC(n2c3ccccc3c3c4c(c5c6ccccc6[nH]c5c32)C(=O)NC4=O)C(OC(C)=O)C1O (stereo not given) |  |  | 4.6 | 8.3 |  | 46 (≈ 25 µg/mL) |  | 0.55 |  |  |  | 18 (≈ 9.78 µg/mL) |  |  |  | growth inhibition zone was 10-12 mm | +/-
COC1C(CO)OC(n2c3ccccc3c3c4c(c5c6ccccc6[nH]c5c32)C(=O)NC4=O)C(O)C1OC(=O)CBr (stereo not given) | > 161 | 2.9 | 3.2 | 20 | 0.44 | 5.02 (≈ 3.12 µg/mL) | 3.2 | 0.16 |  | 0.15 |  | 1.61 (≈ 1 µg/mL) | Partially active | Active |  |  | 
COC1C(COC(=O)CBr)OC(n2c3c(Cl)cccc3c3c4c(c5c6cccc(Cl)c6[nH]c5c32)C(=O)NC4=O)C(O)C1O (stereo not given) | 101 | 4.4 | 4.3 | 10 |  | > 72 | 0.5 | 0.43 | 1.45 | 0.33 |  | 1.45 (≈ 1 µg/mL) |  |  |  |  | inactive
